Experimental data reported in ChEMBL document CHEMBL4118197, “The discovery and preclinical evaluation of BMS-707035, a potent HIV-1 integrase strand transfer inhibitor” (Bioorg Med Chem Lett, 2018).
≈ marks a conversion by molar mass, not a printed value.

How the values were obtained:
[1] = Half-life in Sprague-Dawley rat at 0.87 mg/kg, iv; type: ADME, organism-based; conditions: in vivo
In short: (§1)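 Single IV (about 1 mg/kg) and oral (about 5 mg/kg) doses in rat, cynomolgus monkey and dog; CL, t1/2, Vss, Cmax, tmax, AUC and oral bioavailability F derived from plasma concentration-time data.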

[2] = Volume of distribution at steady state in Sprague-Dawley rat at 0.87 mg/kg, iv; type: ADME, organism-based; conditions: in vivo, read-out: Vdss
[3] = Clearance in cynomolgus monkey at 1 mg/kg, iv; type: ADME, organism-based, Macaca fascicularis; conditions: in vivo; in short: as §1
[4] = Half-life in cynomolgus monkey at 1 mg/kg, iv; type: ADME, organism-based, Macaca fascicularis; conditions: in vivo; in short: as §1
[5] = Volume of distribution at steady state in cynomolgus monkey at 1 mg/kg, iv; type: ADME, organism-based, Macaca fascicularis; conditions: in vivo, read-out: Vdss
[6] = Clearance in Beagle dog at 1 mg/kg, iv; type: ADME, organism-based, Canis lupus familiaris; conditions: in vivo; in short: as §1
[7] = Half-life in Beagle dog at 1 mg/kg, iv; type: ADME, organism-based, Canis lupus familiaris; conditions: in vivo; in short: as §1
[8] = Volume of distribution at steady state in Beagle dog at 1 mg/kg, iv; type: ADME, organism-based, Canis lupus familiaris; conditions: in vivo, read-out: Vdss
[9] = Cmax in Sprague-Dawley rat at 4.4 mg/kg, po; type: ADME, organism-based; parameters: dose 4.4 mg/kg, route oral; conditions: in vivo; in short: as §1
[10] = Tmax in Sprague-Dawley rat at 4.4 mg/kg, po; type: ADME, organism-based; conditions: in vivo
[11] = AUC in Sprague-Dawley rat at 4.4 mg/kg, po; type: ADME, organism-based; conditions: in vivo; in short: as §1
[12] = Oral bioavailability in Sprague-Dawley rat at 4.4 mg/kg; type: ADME, organism-based; conditions: in vivo; in short: as §1
[13] = Cmax in cynomolgus monkey at 5 mg/kg, po; type: ADME, organism-based, Macaca fascicularis; parameters: dose 5 mg/kg, route oral; conditions: in vivo; in short: as §1
[14] = Tmax in cynomolgus monkey at 5 mg/kg, po; type: ADME, organism-based, Macaca fascicularis; conditions: in vivo
[15] = AUC in cynomolgus monkey at 5 mg/kg, po; type: ADME, organism-based, Macaca fascicularis; conditions: in vivo; in short: as §1
[16] = Oral bioavailability in cynomolgus monkey at 5 mg/kg; type: ADME, organism-based, Macaca fascicularis; conditions: in vivo; in short: as §1
[17] = Cmax in Beagle dog at 5.2 mg/kg, po; type: ADME, organism-based, Canis lupus familiaris; parameters: dose 5.2 mg/kg, route oral; conditions: in vivo; in short: as §1
[18] = Tmax in Beagle dog at 5.2 mg/kg, po; type: ADME, organism-based, Canis lupus familiaris; conditions: in vivo
[19] = AUC in Beagle dog at 5.2 mg/kg, po; type: ADME, organism-based, Canis lupus familiaris; conditions: in vivo; in short: as §1
[20] = Oral bioavailability in Beagle dog at 5.2 mg/kg; type: ADME, organism-based, Canis lupus familiaris; conditions: in vivo; in short: as §1
[21] = Cmax in dog in 12 month toxicology study; type: ADME, organism-based, Canis lupus familiaris; conditions: in vivo
Canis familiaris = species: Canis familiaris; assay: Toxicity in dog assessed as occurence of convulsions; type: organism-based, Canis lupus familiaris; conditions: in vivo
Homo sapiens [22] = assay: Toxicity in normal healthy human at 200 to 1200 mg, po, administered as single dose; type: organism-based; conditions: in vivo
In short: (§2)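 Human subjects received single oral doses of 200, 600, 800 or 1200 mg and were monitored for clinically significant adverse events.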

Homo sapiens [23] = assay: Toxicity in normal healthy human assessed as occurence of adverse events at 200 to 1200 mg, po, administered as single dose; type: organism-based; conditions: in vivo; in short: as §2
[24] = Drug uptake in normal healthy human at 600 mg, po qd after 24 hrs; type: ADME, organism-based; conditions: in vivo, read-out: Drug uptake
In short: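 Healthy volunteers given 600 mg orally once daily; mean plasma concentration measured 24 h post-dose (C24h).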

[25] = Ssolubility of the compound at pH 7.3; type: physicochemical; conditions: buffer
[26] = Solubility of the compound at pH 8.5; type: physicochemical; conditions: buffer
Salmonella typhimurium [27] = assay: Genotoxicity in Salmonella typhimurium TA100 at =<5000 ug/plate in presence of metabolic activators by Ames test; type: toxicity, organism-based; conditions: salmonella enterica subsp. enterica serovar typhimurium
In short: (§3)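 Bacterial reverse mutation (Ames) test, Salmonella typhimurium TA98 and TA100, up to 5000 µg/plate, with and without metabolic activation.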

Salmonella typhimurium [28] = assay: Genotoxicity in Salmonella typhimurium TA98 at =<5000 ug/plate in absence of metabolic activators by Ames test; type: toxicity, organism-based; conditions: salmonella enterica subsp. enterica serovar typhimurium; in short: as §3
Salmonella typhimurium [29] = assay: Genotoxicity in Salmonella typhimurium TA100 at =<5000 ug/plate in absence of metabolic activators by Ames test; type: toxicity, organism-based; conditions: salmonella enterica subsp. enterica serovar typhimurium; in short: as §3

- half-life [1]: 4 h
- Vd [2]: 0.86 L/kg
- clearance [3]: 6.8 mL/min/kg
- half-life [4]: 6.5 h
- Vd [5]: 0.87 L/kg
- clearance [6]: 2 mL/min/kg
- half-life [7]: 6 h
- Vd [8]: 0.45 L/kg
- Cmax [9]: 4.51 µM
- Tmax [10]: 0.25 h
- AUC [11]: 19.1 µM·h
- bioavailability [12]: 86%
- Cmax [13]: 6.12 µM
- Tmax [14]: 0.25 h
- AUC [15]: 19.2 µM·h
- bioavailability [16]: 56%
- Cmax [17]: 72.8 µM
- Tmax [18]: 0.25 h
- AUC [19]: 162 µM·h
- bioavailability [20]: 129%
- concentration at 24 h [24]: 340 ng/mL
- solubility [25]: 63 µg/mL (≈ 181 µM)
- solubility [26]: 234 µg/mL (≈ 674 µM)
Compound: CC1(C)OCCn2c1nc(C(=O)NCc1ccc(F)cc1)c(O)c2=O
- Cmax at 12 month [21]: ≥ 67000 ng/mL
- Activity (Canis familiaris): Toxic
- Activity (Homo sapiens [22]): Non-Toxic
- Activity (Homo sapiens [23]): Non-Toxic
- Activity (Salmonella typhimurium [27]): Non-Toxic
- Activity (Salmonella typhimurium [28]): Non-Toxic
- Activity (Salmonella typhimurium [29]): Non-Toxic
